Measured values taken from ChEMBL document CHEMBL3259614, “Design, synthesis, and structure-activity relationship studies of novel fused heterocycles-linked triazoles with good activity and water solubility” (J Med Chem, 2014).
≈ marks a conversion by molar mass, not a printed value.

What was measured:
Assay type in all cases: functional
[1] = test system: Candida albicans; assay: Antimicrobial activity against Candida albicans Y0109 after 24 hrs by serial dilution method; conditions: Y0109, 24 h
In short: (§1)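 Broth serial dilution MIC in 96-well plates following NCCLS/CLSI methods. Compounds were dissolved in DMSO and serially diluted in growth medium, with incubation at 35 °C. […] C. parapsilosis 22019 served as the quality-control strain in each assay.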

[2] = test system: Candida parapsilosis; assay: Antimicrobial activity against Candida parapsilosis 22019 after 24 hrs by serial dilution method; conditions: Lodderomyces parapsilosis, 22019, 24 h; in short: as §1
[3] = test system: Candida albicans; assay: Antimicrobial activity against Candida albicans SC5314 after 24 hrs by serial dilution method; conditions: SC5314, 24 h; in short: as §1
[4] = test system: Nakaseomyces glabratus; assay: Antimicrobial activity against Candida glabrata 537 after 24 hrs by serial dilution method; conditions: Nakaseomyces glabratus, 537, 24 h; in short: as §1
[5] = test system: Cryptococcus neoformans; assay: Antimicrobial activity against Cryptococcus neoformans 32609 after 72 hrs by serial dilution method; conditions: Cryptococcus neoformans, 32609, 72 h; in short: as §1
[6] = test system: Aspergillus fumigatus; assay: Antimicrobial activity against Aspergillus fumigatus 7544 after 48 hrs by serial dilution method; conditions: Aspergillus fumigatus, 7544, 48 h; in short: as §1

Row | Structure (SMILES) | MIC [1] [µg/mL] | MIC [2] [µg/mL] | MIC [3] [µg/mL] | MIC [4] [µg/mL] | MIC [5] [µg/mL] | MIC [6] [µg/mL]
1 | C[C@@H](N1CCc2cc(-c3cccnc3)sc2C1)[C@](O)(Cn1cncn1)c1ccc(F)cc1F | 1 (≈ 2.14 µM) | 1 (≈ 2.14 µM) | 0.5 (≈ 1.07 µM) | 1 (≈ 2.14 µM) | 0.5 (≈ 1.07 µM) | 8 (≈ 17.1 µM)
2 | C[C@@H](N1CCn2cc(C(F)(F)F)nc2C1)[C@](O)(Cn1cncn1)c1ccc(F)cc1F | 0.25 (≈ 0.565 µM) | 0.25 (≈ 0.565 µM) | 0.25 (≈ 0.565 µM) | 0.25 (≈ 0.565 µM) | 1 (≈ 2.26 µM) | > 64
3 | COc1ccc(-c2nc3n(n2)CCN([C@H](C)[C@](O)(Cn2cncn2)c2ccc(F)cc2F)C3)cc1 | 0.125 (≈ 0.26 µM) | 0.25 (≈ 0.519 µM) | 0.0625 (≈ 0.13 µM) | 0.125 (≈ 0.26 µM) | 0.125 (≈ 0.26 µM) | 32 (≈ 66.5 µM)
4 | C[C@@H](N1CCc2sc(-c3cccnc3)cc2C1)[C@](O)(Cn1cncn1)c1ccc(F)cc1F | 8 (≈ 17.1 µM) | 4 (≈ 8.56 µM) | 1 (≈ 2.14 µM) | 2 (≈ 4.28 µM) | 4 (≈ 8.56 µM) | 32 (≈ 68.4 µM)
5 | C[C@@H](N1CCc2sc(Br)cc2C1)[C@](O)(Cn1cncn1)c1ccc(F)cc1F | 4 (≈ 8.52 µM) | 8 (≈ 17 µM) | 2 (≈ 4.26 µM) | 4 (≈ 8.52 µM) | 2 (≈ 4.26 µM) | 64 (≈ 136 µM)
6 | Cc1cccc(-c2cc3c(s2)CCN([C@H](C)[C@](O)(Cn2cncn2)c2ccc(F)cc2F)C3)c1 | 2 (≈ 4.16 µM) | 2 (≈ 4.16 µM) | 1 (≈ 2.08 µM) | 4 (≈ 8.32 µM) | 4 (≈ 8.32 µM) | 16 (≈ 33.3 µM)
7 | C[C@@H](N1CCc2sc(-c3cncnc3)cc2C1)[C@](O)(Cn1cncn1)c1ccc(F)cc1F | 4 (≈ 8.54 µM) | 4 (≈ 8.54 µM) | 2 (≈ 4.27 µM) | 8 (≈ 17.1 µM) | 4 (≈ 8.54 µM) | > 32
8 | C[C@@H](N1CCc2sc(-c3ccc(C#N)nc3)cc2C1)[C@](O)(Cn1cncn1)c1ccc(F)cc1F | 4 (≈ 8.12 µM) | 2 (≈ 4.06 µM) | 1 (≈ 2.03 µM) | 2 (≈ 4.06 µM) | 1 (≈ 2.03 µM) | 32 (≈ 65 µM)
9 | C[C@@H](N1CCc2cc(-c3ccc(C#N)nc3)sc2C1)[C@](O)(Cn1cncn1)c1ccc(F)cc1F | 4 (≈ 8.12 µM) | 4 (≈ 8.12 µM) | 2 (≈ 4.06 µM) | 4 (≈ 8.12 µM) | 4 (≈ 8.12 µM) | 32 (≈ 65 µM)
10 | Cc1nnn2c1CN([C@H](C)[C@](O)(Cn1cncn1)c1ccc(F)cc1F)CC2 | 0.5 (≈ 1.28 µM) | 0.5 (≈ 1.28 µM) | 0.25 (≈ 0.642 µM) | 0.5 (≈ 1.28 µM) | 4 (≈ 10.3 µM) | 16 (≈ 41.1 µM)
11 | C[C@@H](N1CCc2nc(-c3cncc(F)c3)sc2C1)[C@](O)(Cn1cncn1)c1ccc(F)cc1F | 0.125 (≈ 0.257 µM) | 0.25 (≈ 0.514 µM) | 0.125 (≈ 0.257 µM) | 0.125 (≈ 0.257 µM) | 0.125 (≈ 0.257 µM) | 8 (≈ 16.4 µM)
12 | C[C@@H](N1CCn2cc(-c3ccc(C(F)(F)F)cc3)nc2C1)[C@](O)(Cn1cncn1)c1ccc(F)cc1F | 0.25 (≈ 0.482 µM) | 0.25 (≈ 0.482 µM) | 0.125 (≈ 0.241 µM) | 0.25 (≈ 0.482 µM) | 0.125 (≈ 0.241 µM) | 32 (≈ 61.7 µM)
13 | C[C@@H](N1CCn2nc(C(F)(F)F)nc2C1)[C@](O)(Cn1cncn1)c1ccc(F)cc1F | 0.5 (≈ 1.13 µM) | 0.5 (≈ 1.13 µM) | 0.25 (≈ 0.564 µM) | 1 (≈ 2.26 µM) | 0.5 (≈ 1.13 µM) | 32 (≈ 72.2 µM)

More lines, in order of falling MIC [1], values ahead:

Row | MIC [1] [µg/mL] | MIC [2] [µg/mL] | MIC [3] [µg/mL] | MIC [4] [µg/mL] | MIC [5] [µg/mL] | MIC [6] [µg/mL] | Structure (SMILES)
14 | 8 (≈ 16.3 µM) | 8 (≈ 16.3 µM) | 2 (≈ 4.07 µM) | 8 (≈ 16.3 µM) | 4 (≈ 8.14 µM) | 64 (≈ 130 µM) | C[C@@H](N1CCc2sc(-c3ccc(C#N)cc3)cc2C1)[C@](O)(Cn1cncn1)c1ccc(F)cc1F
15 | 4 (≈ 8.84 µM) | 8 (≈ 17.7 µM) | 2 (≈ 4.42 µM) | 8 (≈ 17.7 µM) | 4 (≈ 8.84 µM) | 8 (≈ 17.7 µM) | C[C@@H](N1CCn2nnc(-c3cccnc3)c2C1)[C@](O)(Cn1cncn1)c1ccc(F)cc1F
16 | 2 (≈ 4.15 µM) | 1 (≈ 2.08 µM) | 2 (≈ 4.15 µM) | 4 (≈ 8.31 µM) | 4 (≈ 8.31 µM) | 32 (≈ 66.4 µM) | Cc1cccc(-c2nc3c(s2)CN([C@H](C)[C@](O)(Cn2cncn2)c2ccc(F)cc2F)CC3)c1
17 | 0.25 (≈ 0.534 µM) | 0.5 (≈ 1.07 µM) | 0.5 (≈ 1.07 µM) | 1 (≈ 2.13 µM) | 0.5 (≈ 1.07 µM) | 16 (≈ 34.1 µM) | C[C@@H](N1CCc2cc(-c3cncnc3)sc2C1)[C@](O)(Cn1cncn1)c1ccc(F)cc1F
18 | 0.125 (≈ 0.25 µM) | 0.25 (≈ 0.5 µM) | 0.0625 (≈ 0.125 µM) | 0.25 (≈ 0.5 µM) | 0.5 (≈ 1 µM) | 8 (≈ 16 µM) | COc1ncc(-c2nc3c(s2)CN([C@H](C)[C@](O)(Cn2cncn2)c2ccc(F)cc2F)CC3)cn1
19 | 0.125 (≈ 0.257 µM) | 0.5 (≈ 1.03 µM) | 0.25 (≈ 0.514 µM) | 0.5 (≈ 1.03 µM) | 0.125 (≈ 0.257 µM) | 16 (≈ 32.9 µM) | C[C@@H](N1CCn2nc(-c3ccc(Cl)cc3)nc2C1)[C@](O)(Cn1cncn1)c1ccc(F)cc1F
20 | 0.0625 (≈ 0.133 µM) | 0.0625 (≈ 0.133 µM) | 0.0156 (≈ 0.0332 µM) | 0.0312 (≈ 0.0664 µM) | 0.0312 (≈ 0.0664 µM) | 2 (≈ 4.25 µM) | C[C@@H](N1CCn2nc(-c3ccc(F)nc3)nc2C1)[C@](O)(Cn1cncn1)c1ccc(F)cc1F
